# High-throughput results: PubChem, Johns Hopkins Ion Channel Center
# Compounds with a hit are over-represented: about 3.7% of the library has one in this group of screens.
# hERG rescue – shields human hERG channel from block by proarrhythmic agents | Q12809 | CHO-hERG, FluxOR thallium flux, dofetilide IC70 present | activation (rescue from dofetilide block), less the hit threshold, % at 10 µM | 310,000 tested, 0.51% active;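 active = activation above the mean of controls blocked by dofetilide plus 5 SD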;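 note: thallium influx through hERG after potassium depolarization seen as dye fluorescence rise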
# Kir21 block – inhibitors of mouse Kir2.1 inward-rectifier potassium channel | AID 1672 | B-score at 10 µM | P35561 | 310,000 tested, 0.85% active | HEK293-Kir2.1, FluxOR thallium flux fluorescence; stronger effect = lower value;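 active = fluorescence ratio B-score at or below minus 3 SD of library scores, with starting-brightness B-score within 2 SD, cut at about -4.2 in these data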;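 note: channel flux triggered by added potassium and thallium sulfate stimulus; B-score of peak minus minimum fluorescence over baseline after thallium stimulus; more negative B-score means stronger Kir2.1 block with less thallium influx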
# KCNK9 inh – blocks the human KCNK9 two-pore domain potassium channel; Q9NPC2; HEK293 KCNK9, FluxOR thallium flux fluorescence; stronger effect = lower value; B-score at 10 µM; 310,000 tested, 1.2% active;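 active = ratio B-score over 3 SD below the library mean, with starting fluorescence within 5 SD of its mean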;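 note: negative B-score means less thallium flux so channel inhibition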
# KCNQ1 act – potentiators or activators of human KCNQ1 potassium channel | CHO-K1 KCNQ1, thallium flux FluxOR fluorescence; stronger effect = higher value | B-score at 10 µM | 310,000 tested, 0.35% active;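 active = fluorescence ratio B-score, a plate-corrected score, at least three library SD, with initial intensity B-score within 5 SD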
#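 assay system = KCNQ1-transfected CHO-K1 cells | medium = assay buffer with matched DMSO | probe or stimulus = depolarizing K+/Tl+ stimulus, K2SO4 and Tl2SO4 each 12.5 mM in 5x stock | dosing = single dose | incubation = dye 90 min, compound 20 min, room temperature | detection = kinetic FluxOR fluorescence, 10 s baseline plus 110 s post-stimulus | evaluation = ratio B score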
# KCNQ1 inh – blocks the human KCNQ1 potassium channel | B-score at 10 µM | P51787 | 310,000 tested, 1.3% active | CHO-K1 KCNQ1, FluxOR thallium flux fluorescence; stronger effect = higher value | AID 2642;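 active = compounds whose thallium flux B-score, printed positive for inhibition, exceeds three library SD while starting fluorescence stays within three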;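 note: channel opened by potassium depolarization with thallium stimulus after 20 min compound exposure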
# KCNK3 inh – human KCNK3 channel inhibition, primary screen | CHO-KCNK3 thallium flux, FluxOR fluorescence; stronger effect = lower value | B-score at 10 µM | 340,000 tested, 0.84% active | AID 602410;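 active = B-score under library mean minus 4 SD, starting fluorescence ratio at most library mean plus 5 SD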;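 note: more negative B-score means stronger inhibition of thallium flux through KCNK3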
# Hits are given with their value; – = inactive; · = no result given; ! = a repeat was not active.
SMILES,hERG rescue,Kir21 block,KCNK9 inh,KCNQ1 act,KCNQ1 inh,KCNK3 inh
CCOc1ccc(C(=O)Nc2ccc(NC(=S)NC(=O)CC)cc2)cc1Cl,–,–,–,–,–,–
CCCC(=O)Nc1cccc(NC(=O)c2ccc(C)c([N+](=O)[O-])c2)c1,–,-4.8,–,–,–,–
O=[N+]([O-])c1cccc(-c2nnc3ccccn23)c1,–,–,–,–,–,·
Cc1c(Cl)cccc1NC(=O)CN1CCC(C(O)(c2ccccc2)c2ccccc2)CC1,–,–,–,–,11,–
COCCN=c1scc(-c2ccco2)n1/N=C/c1ccc(O)c(O)c1O,·,·,·,·,·,–
COC(=O)c1ccc(-c2csc(NC(=O)C3=COCCO3)n2)cc1,–,–,–,–,–,–
CC(c1ccccc1)n1c(-c2cccs2)nc2c(c(=O)c3ccccc3n2C)c1=O (stereo unspecified),–,–,-8.1,–,–,–
Cc1ccc(N2C(=O)c3cccc4c(N5CCN(C)CC5)ccc(c34)C2=O)c2cccnc12,–,–,–,–,9,·
CCOc1nc(NC2CCCC2)nc(N2CCC(C)CC2)n1,–,–,–,–,–,–
COc1ccc(N(CC(=O)N2CCN(Cc3ccccc3)CC2)S(C)(=O)=O)cc1OC,9.3,–,–,–,–,–
COc1cc(C(=O)NC(=S)Nc2ccc(Cl)cn2)cc(OC)c1OC,–,–,–,–,–,–
O=C(Cc1cccc(NC(=O)C2CCN(S(=O)(=O)c3cccc([N+](=O)[O-])c3)CC2)c1)Nc1cccc(C(=O)N2CCCCC2)c1,·,·,·,·,·,–
CSc1ncc(C(=O)Nc2cccc(C)c2C)c(C)n1,–,–,–,–,–,–
COc1ccc(NC(=O)c2ccc3c(SCC(=O)O)c4c(nc3c2)CCCC4)cc1Cl,7.8,–,–,–,–,·
Cc1ccc(NC(=O)Nn2cnnc2)cc1,–,–,–,–,–,–
N#C/C(=C\c1cccs1)C(=O)c1ccccc1Cl,–,-7,–,–,–,–
Cc1ccc(CCNS(=O)(=O)c2ccc3c(c2)NC(=O)C(C)C(=O)N3)cc1 (stereo unspecified),–,–,–,–,–,–
O=C(Cc1ccc(Br)cc1)c1ccc(O)cc1O,–,–,-8.24,–,–,–
CC(=O)C(Cc1ccccc1)NC(=O)CN1c2cccc3cccc(c23)S1(=O)=O (stereo unspecified),·,·,·,·,·,–
CN(/N=C/c1cc(Br)cc(Br)c1O)c1cccc(C(F)(F)F)n1,–,–,-7.1,–,–,–
O=c1c2cc(Cl)ccc2nc(-c2ccc([N+](=O)[O-])cc2)n1O,21,–,–,13,–,–
COc1cc(C)c(S(=O)(=O)N2CCCC2)cc1C(C)C,–,-4.42,–,–,–,–
O=C(c1ccc2c(c1)OCO2)C1CCCN(Cc2ccc(OC(F)F)cc2)C1 (stereo unspecified),–,-10.3,–,–,–,–
Cc1ccc(Cn2c(=N)n(CC(=O)c3ccccc3)c3ccccc32)cc1,–,-8.9,–,–,–,–
O=Cc1ccc(N2N=C(c3ccccc3)CC2c2ccccc2)cc1 (stereo unspecified),–,–,–,–,8,–
SMILES,hERG rescue,Kir21 block,KCNK9 inh,KCNQ1 act,KCNQ1 inh,KCNK3 inh
CC(c1ccccc1)N1CCC(CNC(=S)Nc2cccc(Cl)c2)C1 (stereo unspecified),–,-5.9,–,–,–,–
Oc1[nH]c2ccc(Br)cc2c1N=NC(=S)Nc1ccc(F)cc1,–,–,–,–,–,–
Cc1ccc(NC(=O)c2ccc(S(=O)(=O)N3CCCCC3)cc2)nc1,·,·,·,·,·,–
COc1ccc(CN2CCC(C(=O)c3ccc(Cl)cc3)CC2)cc1,–,-9.8,–,–,–,–
O=C(COC(=O)c1cccs1)NCCc1ccc(F)cc1,·,·,·,·,·,–
O=C(Nc1ccc(Cl)cc1)Nn1cnnc1,5.7,–,–,–,–,–
COc1ccc(-c2nnc(CSc3nc4ccccc4c(=O)n3CC(C)C)o2)cc1OC,–,–,–,–,–,-9.5
CCc1nnc(NC(=O)c2ccc(-c3ccc([N+](=O)[O-])cc3Cl)o2)s1,–,–,–,–,–,–
c1ccc(-c2csc(N3CCOCC3)n2)cc1,–,–,–,–,–,–
Cc1nn(C)c(C)c1/C=N/NC(=O)C(C)(C)Oc1ccc(Cl)cc1,–,–,–,–,–,–
C=CCn1c(SCc2csc(-c3ccc(Cl)cc3)n2)nnc1-c1ccccc1OC,–,–,–,–,–,–
COc1nccnc1NS(=O)(=O)c1ccc(N)cc1,–,–,–,–,–,–
CCOC(=O)c1[nH]c(=O)[nH]c1COC(=O)c1cc2ccccc2o1,6.2,–,–,–,–,–
O=C1CC2(CCCCC2)Oc2ccccc21,5.4,–,–,–,–,–
N#CC1=C(N)Oc2cc(O)c(Cl)cc2C1c1ccccc1F (stereo unspecified),–,–,–,–,14,–
OC(CNCc1ccccc1F)COc1cccc2ccccc12 (stereo unspecified),–,-6.86,–,–,–,–
O=C(CSc1nc2ccccc2c(=O)n1Cc1ccco1)NCc1ccccc1,–,–,–,–,–,–
CC/C(C)=N/NC(=O)c1[nH]c2ccc(C)cc2c1-c1ccccc1,5.5,–,–,–,–,–
CCn1cc(CNC(=O)c2cc(COc3ccc(F)cc3Cl)on2)cn1,–,–,–,–,–,–
CCOc1ccc(CN(C)C(C)C(=O)NCc2ccccc2)cc1 (stereo unspecified),–,–,–,–,–,–
COC(=O)[C@H](CCSC)NC(=O)Cn1cnc2c(OCc3ccccc3)ncnc21,·,·,·,·,·,–
O=C(Nc1ccccc1)c1ccc(NCC2CCCO2)c([N+](=O)[O-])c1 (stereo unspecified),–,–,–,–,–,–
COc1ccc(C2=C(CN(C)C)C(c3ccccc3)c3ccccc3O2)cc1 (stereo unspecified),–,-5.2!,–,–,–,–
Cc1nn(C(C)C(=O)N/N=C/c2ccc(N(C)C)cc2)c(C)c1[N+](=O)[O-] (stereo unspecified),–,–,-7.9,–,–,–
COc1ccc(S(=O)(=O)Cc2ccc(C(=O)N3CCN(c4cc(Cl)ccc4C)CC3)o2)cc1,–,–,–,–,6,–
COc1ccc2nc(N=Nc3c(O)ccc4ccccc34)sc2c1,17,–,–,15,–,·
O=C(O)c1cc2ccccc2c(N=Nc2cccnc2)c1O,–,–,–,–,–,–
COC(=O)C(Cc1ccccc1)NC(=O)CNS(=O)(=O)c1ccc(Br)cc1 (stereo unspecified),–,–,–,–,–,–
CN(CC(=O)Nc1cccc(F)c1)CC(=O)Nc1cccc(S(=O)(=O)N(C)c2ccccc2)c1,·,·,·,·,·,-9.3
